Experimental data taken from ChEMBL document CHEMBL4118181, “Investigations on small molecule inhibitors targeting the histone H3K4 tri-methyllysine binding PHD-finger of JmjC histone demethylases” (Bioorg Med Chem, 2018).
Active and inactive are the calls of the source. The rule behind the calls is not given here.

Columns and labels:
[1] = molecular target: T1, Lysine-specific demethylase 7A (Homo sapiens) (UniProt Q6ZMT4); test: Displacement of C-terminally biotinylated-H3K4me3 (1 to 21 residues) peptide from KDM7A (PHD-JmjC) (unknown origin) at 100 uM preincubated for 15 mins followed by peptide addition measured after 1 hr by luminescence-based AlphaScreen assay
T1 sequence (whole entry): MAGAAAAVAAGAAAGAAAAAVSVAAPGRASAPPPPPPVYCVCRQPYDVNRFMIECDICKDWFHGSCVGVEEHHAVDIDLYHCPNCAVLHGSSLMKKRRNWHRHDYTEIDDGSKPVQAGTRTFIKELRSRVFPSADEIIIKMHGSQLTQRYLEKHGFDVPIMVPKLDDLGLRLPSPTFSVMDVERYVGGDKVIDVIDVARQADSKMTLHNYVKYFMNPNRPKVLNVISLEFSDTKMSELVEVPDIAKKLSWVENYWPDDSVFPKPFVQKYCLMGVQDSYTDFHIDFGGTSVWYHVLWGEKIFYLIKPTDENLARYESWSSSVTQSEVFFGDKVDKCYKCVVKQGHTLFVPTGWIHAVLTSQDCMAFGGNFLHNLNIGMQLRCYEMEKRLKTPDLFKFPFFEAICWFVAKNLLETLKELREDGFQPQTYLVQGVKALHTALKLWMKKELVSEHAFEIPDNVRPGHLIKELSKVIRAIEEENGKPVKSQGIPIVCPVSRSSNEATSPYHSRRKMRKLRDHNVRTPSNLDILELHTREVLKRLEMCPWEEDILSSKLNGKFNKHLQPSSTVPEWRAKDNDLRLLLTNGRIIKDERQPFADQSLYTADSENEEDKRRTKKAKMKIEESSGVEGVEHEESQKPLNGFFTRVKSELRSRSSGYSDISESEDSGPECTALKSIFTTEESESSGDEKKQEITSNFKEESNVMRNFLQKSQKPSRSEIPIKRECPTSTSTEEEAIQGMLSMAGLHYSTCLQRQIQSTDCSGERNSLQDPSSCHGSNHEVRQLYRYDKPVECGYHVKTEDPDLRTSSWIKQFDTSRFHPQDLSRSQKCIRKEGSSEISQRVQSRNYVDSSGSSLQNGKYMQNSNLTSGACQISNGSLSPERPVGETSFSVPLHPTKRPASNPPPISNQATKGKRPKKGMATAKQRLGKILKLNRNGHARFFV

[2] = molecular target: Histone lysine demethylase PHF8 (Homo sapiens) (UniProt Q9UPP1); test: Displacement of C-terminally biotinylated-H3K4me3 (1 to 21 residues) peptide from KDM7B (PHD-JmjC) (unknown origin) at 100 uM preincubated for 15 mins followed by peptide addition measured after 1 hr by luminescence-based AlphaScreen assay
Sequence of Histone lysine demethylase PHF8 (Homo sapiens) (Q9UPP1 whole entry, the tested form may be a part): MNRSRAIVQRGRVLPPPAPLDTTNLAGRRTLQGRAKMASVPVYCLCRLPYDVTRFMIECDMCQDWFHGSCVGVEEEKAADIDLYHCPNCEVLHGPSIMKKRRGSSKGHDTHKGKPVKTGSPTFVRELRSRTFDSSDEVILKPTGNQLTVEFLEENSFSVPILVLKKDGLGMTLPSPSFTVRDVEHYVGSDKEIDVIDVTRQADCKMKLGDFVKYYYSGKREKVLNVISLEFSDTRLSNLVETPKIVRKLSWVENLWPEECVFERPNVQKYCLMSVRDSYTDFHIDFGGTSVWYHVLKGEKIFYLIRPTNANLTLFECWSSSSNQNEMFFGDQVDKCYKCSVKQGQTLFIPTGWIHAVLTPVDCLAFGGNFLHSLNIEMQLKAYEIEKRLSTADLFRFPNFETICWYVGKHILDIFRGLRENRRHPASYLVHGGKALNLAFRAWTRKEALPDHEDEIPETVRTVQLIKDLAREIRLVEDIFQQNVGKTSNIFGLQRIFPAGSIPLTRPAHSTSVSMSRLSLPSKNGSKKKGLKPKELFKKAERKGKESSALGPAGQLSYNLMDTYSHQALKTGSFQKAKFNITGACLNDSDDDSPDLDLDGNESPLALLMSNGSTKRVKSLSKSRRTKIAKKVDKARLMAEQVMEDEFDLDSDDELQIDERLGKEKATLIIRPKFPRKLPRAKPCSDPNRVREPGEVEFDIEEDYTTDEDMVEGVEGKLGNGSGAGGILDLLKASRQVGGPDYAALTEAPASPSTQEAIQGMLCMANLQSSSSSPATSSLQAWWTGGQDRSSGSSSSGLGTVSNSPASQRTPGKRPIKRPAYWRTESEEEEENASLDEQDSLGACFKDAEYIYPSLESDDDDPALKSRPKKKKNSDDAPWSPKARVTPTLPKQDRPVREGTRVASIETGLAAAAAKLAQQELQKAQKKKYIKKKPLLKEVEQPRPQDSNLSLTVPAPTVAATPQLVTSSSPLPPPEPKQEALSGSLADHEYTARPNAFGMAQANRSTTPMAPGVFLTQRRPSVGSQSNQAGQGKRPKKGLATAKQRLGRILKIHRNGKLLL

[3] = molecular target: T1, Lysine-specific demethylase 7A (Homo sapiens); test: Inhibition of KDM7A (PHD-JmjC) (unknown origin) demethylation activity at 100 uM preincubated for 10 mins followed by H3(1-15)K9me2 peptide substrate addition by MALDI-TOF-MS analysis
[4] = molecular target: Lysine-specific demethylase 5A (Homo sapiens) (UniProt P29375); test: Substrate activity at KDM5A (L88 to G353 residues) ARID/PHD1/2/3 deletion mutant (unknown origin) demethylation activity assessed as formaldehyde production measured every 30 seconds over 25 mins in absence of H3K4me3
Sequence of Lysine-specific demethylase 5A (Homo sapiens) (P29375 whole entry, the tested form may be a part): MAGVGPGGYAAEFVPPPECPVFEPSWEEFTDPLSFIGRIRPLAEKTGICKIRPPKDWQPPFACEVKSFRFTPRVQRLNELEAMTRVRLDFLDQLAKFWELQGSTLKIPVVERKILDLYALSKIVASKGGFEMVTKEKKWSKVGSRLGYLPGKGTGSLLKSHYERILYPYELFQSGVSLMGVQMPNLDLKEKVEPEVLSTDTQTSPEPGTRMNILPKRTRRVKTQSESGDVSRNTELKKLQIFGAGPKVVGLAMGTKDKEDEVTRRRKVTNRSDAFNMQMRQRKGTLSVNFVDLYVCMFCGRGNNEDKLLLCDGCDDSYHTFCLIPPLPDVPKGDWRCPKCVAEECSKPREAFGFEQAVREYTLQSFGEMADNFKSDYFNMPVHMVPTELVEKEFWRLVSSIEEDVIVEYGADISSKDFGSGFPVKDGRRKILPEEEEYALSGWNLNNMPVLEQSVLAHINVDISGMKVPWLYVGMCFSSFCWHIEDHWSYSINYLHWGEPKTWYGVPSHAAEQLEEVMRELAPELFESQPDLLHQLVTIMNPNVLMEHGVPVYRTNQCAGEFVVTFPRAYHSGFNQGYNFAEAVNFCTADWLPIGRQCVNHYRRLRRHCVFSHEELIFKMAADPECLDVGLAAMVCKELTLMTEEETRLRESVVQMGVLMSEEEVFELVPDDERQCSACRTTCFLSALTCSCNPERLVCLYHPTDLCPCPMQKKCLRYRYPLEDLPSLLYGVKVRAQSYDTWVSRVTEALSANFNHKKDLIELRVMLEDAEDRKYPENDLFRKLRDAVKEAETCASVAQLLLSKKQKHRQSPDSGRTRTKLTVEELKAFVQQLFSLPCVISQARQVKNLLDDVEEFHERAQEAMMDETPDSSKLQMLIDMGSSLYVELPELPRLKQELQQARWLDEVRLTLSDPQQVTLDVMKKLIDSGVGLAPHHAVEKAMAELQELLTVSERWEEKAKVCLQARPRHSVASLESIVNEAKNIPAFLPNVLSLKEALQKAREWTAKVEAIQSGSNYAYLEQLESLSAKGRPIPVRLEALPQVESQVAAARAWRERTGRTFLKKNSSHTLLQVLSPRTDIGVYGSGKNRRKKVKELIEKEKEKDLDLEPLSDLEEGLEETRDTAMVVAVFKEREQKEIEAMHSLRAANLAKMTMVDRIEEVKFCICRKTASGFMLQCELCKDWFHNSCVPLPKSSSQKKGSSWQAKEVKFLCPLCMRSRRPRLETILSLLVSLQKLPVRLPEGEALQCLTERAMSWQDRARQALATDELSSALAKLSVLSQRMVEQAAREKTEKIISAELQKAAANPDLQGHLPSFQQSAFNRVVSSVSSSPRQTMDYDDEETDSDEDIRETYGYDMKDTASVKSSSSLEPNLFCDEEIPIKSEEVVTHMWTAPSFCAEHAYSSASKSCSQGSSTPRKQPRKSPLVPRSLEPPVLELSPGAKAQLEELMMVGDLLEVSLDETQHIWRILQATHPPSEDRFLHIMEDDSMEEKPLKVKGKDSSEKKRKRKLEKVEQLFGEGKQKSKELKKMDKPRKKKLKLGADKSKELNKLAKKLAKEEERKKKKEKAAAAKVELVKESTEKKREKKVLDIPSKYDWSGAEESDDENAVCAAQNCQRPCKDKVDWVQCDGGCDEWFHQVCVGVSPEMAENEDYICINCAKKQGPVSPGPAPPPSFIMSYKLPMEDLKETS

[5] = molecular target: Lysine-specific demethylase 5A (Homo sapiens) (UniProt P29375); test: Mixed type inhibition of KDM5A (L88 to G353 residues) ARID/PHD1/2/3 deletion mutant (unknown origin) demethylation activity using H3(1-21)K4me3 peptide as substrate measured every 30 seconds over 25 mins by formaldehyde dehydrogenase coupled activity assay based Lineweaver-Burk plot analysis
How it was run: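 FDH enzyme-coupled fluorescence assay of KDM5A_c2 demethylation, with formaldehyde production as the read-out. Kinetic analysis is made against the H3K4me3 substrate, and α and Ki are derived to assign the inhibition mode.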

SMILES | inhibition [1] | inhibition [2] | inhibition [3] [%] | Activity [4] | inhibition [5]
CCCCc1oc2ccccc2c1C(=O)c1cc(I)c(OCC[N+](C)(C)C)c(I)c1 | inactive | inactive | 17 | – | –
CCCCc1oc2ccccc2c1C(=O)c1cc(I)c(OCCC[N+](C)(C)C)c(I)c1 | – | inactive | 100 | – | –
CCCCc1oc2ccccc2c1C(=O)c1ccc(OCCCN(C)C)cc1 | – | inactive | 100 | – | –
CCCCc1oc2ccccc2c1C(=O)c1ccc(OCCC[N+](C)(C)C)cc1 | – | – | 100 | inactive | Active
Cc1oc2ccccc2c1C(=O)c1ccc(OCCC[N+](C)(C)C)cc1 | – | – | 100 | – | –
